According to ChEMBL document CHEMBL1914459 (Bioorg Med Chem Lett, 2011):
Activity calls are given as the source filed them. The rule behind the calls is not given here.

Assays:
[1] = target: T1, Prostaglandin D2 receptor 2 (Homo sapiens, UniProt Q9Y5Y4); test: Displacement of [3H]PGD2 from human CRTH2 receptor
T1 sequence (Q9Y5Y4 whole entry): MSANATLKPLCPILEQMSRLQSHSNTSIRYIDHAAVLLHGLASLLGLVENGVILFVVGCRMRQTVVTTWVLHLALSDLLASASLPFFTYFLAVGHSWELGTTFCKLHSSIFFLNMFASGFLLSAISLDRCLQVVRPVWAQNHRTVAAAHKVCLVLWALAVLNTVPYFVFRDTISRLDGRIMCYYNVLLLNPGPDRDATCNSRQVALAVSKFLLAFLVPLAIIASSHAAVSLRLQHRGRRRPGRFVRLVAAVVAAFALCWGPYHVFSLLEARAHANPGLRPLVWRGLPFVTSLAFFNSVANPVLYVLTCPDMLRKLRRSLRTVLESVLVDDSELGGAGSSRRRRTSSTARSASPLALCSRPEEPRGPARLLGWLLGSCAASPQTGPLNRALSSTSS
How it was run: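 Radioligand binding with ³H-PGD₂ as the labelled ligand; IC₅₀ reported as mean of n >2 measurements.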

[2] = Inhibition of human recombinant aldose reductase 2 after 15 mins by spectrophotometry analysis
[3] = Intrinsic clearance in rat hepatocytes assessed as per 1 x 10^6 cells
[4] = Lipophilicity, log D of the compound at pH 7.4; settings: buffer
[5] = Clearance in Sprague-Dawley rat at 1 mg/kg, iv; type: ADME, organism-based; set-up: dose 1 mg/kg, route intravenous; settings: in vivo
[6] = Volume of distribution at steady state in Sprague-Dawley rat at 1 mg/kg, iv; type: ADME, organism-based; set-up: dose 1 mg/kg, route intravenous; settings: in vivo, read-out: Vdss
[7] = Half life in Sprague-Dawley rat at 1 mg/kg, iv; type: ADME, organism-based; set-up: dose 1 mg/kg, route intravenous; settings: in vivo
[8] = Oral bioavailability in Sprague-Dawley rat at 3 mg/kg; type: ADME, organism-based; settings: in vivo
[9] = species: Homo sapiens; test: Selectivity ratio of IC50 for human recombinant aldose reductase 1 to IC50 for human CRTh2 receptor
How it was run: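 Ratio of two IC50s from separate assays. […] ALR1 activity was followed at […] as NADPH oxidation, at 22 °C. All reagents except NADPH were preincubated 15 min before NADPH started the reaction. Initial linear rates were corrected for non-enzymatic NADPH oxidation, and % inhibition was taken against no-compound control.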

[10] = target: Aldehyde reductase AKR1A1 (Homo sapiens); test: Inhibition of human recombinant aldose reductase 1 after 15 mins by spectrophotometry analysis
[11] = target: T1, Prostaglandin D2 receptor 2; test: Antagonist activity at human CRTh2 receptor expressed in HEK cells assessed as inhibition of PGD2-induced calcium flux; type: functional, cell-based, HEK293
[12] = target: Aldo-keto reductase family 1 member B1 (Rattus norvegicus, UniProt P07943); test: Inhibition of rat aldose reductase
[13] = target: Cytochrome P450 2C9 (Homo sapiens, UniProt P11712); test: Inhibition of CYP2C9; type: ADME
Cytochrome P450 2C9, sequence (P11712 whole entry): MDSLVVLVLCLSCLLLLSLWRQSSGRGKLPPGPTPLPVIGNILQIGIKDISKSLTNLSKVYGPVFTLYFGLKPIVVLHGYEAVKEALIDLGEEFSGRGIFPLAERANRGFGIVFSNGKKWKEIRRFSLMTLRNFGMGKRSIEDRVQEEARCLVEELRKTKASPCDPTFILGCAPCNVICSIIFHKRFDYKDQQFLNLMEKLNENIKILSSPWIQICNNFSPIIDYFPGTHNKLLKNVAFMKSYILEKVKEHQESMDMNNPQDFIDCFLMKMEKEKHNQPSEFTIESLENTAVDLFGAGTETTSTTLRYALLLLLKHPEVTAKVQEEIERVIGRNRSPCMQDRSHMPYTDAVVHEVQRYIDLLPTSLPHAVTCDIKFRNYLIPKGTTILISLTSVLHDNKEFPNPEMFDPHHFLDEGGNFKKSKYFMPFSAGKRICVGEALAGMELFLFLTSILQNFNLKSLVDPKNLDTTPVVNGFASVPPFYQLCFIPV

[14] = Oral bioavailability in Sprague-Dawley rat at 4 mg/kg; type: ADME, organism-based; settings: in vivo
[15] = target: T2, Cytochrome P450 1A2 (Homo sapiens, UniProt P05177); test: Inhibition of CYP1A2; type: ADME
T2 sequence (P05177 whole entry): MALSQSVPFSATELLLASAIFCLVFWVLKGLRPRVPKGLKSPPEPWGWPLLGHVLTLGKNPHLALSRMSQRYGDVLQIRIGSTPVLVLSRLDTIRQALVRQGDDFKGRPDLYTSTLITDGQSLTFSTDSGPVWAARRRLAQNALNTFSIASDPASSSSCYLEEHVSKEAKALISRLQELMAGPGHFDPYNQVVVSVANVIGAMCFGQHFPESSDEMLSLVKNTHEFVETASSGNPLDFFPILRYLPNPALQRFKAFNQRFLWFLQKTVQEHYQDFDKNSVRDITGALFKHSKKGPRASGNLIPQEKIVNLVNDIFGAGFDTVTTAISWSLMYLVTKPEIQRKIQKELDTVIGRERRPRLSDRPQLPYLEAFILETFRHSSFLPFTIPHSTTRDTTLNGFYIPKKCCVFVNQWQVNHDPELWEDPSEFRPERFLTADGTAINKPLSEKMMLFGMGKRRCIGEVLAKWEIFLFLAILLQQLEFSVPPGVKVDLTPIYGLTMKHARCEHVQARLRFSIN

[16] = target: Cytochrome P450 2D6 (Homo sapiens, UniProt P10635); test: Inhibition of CYP2D6; type: ADME
Cytochrome P450 2D6, sequence (P10635 whole entry): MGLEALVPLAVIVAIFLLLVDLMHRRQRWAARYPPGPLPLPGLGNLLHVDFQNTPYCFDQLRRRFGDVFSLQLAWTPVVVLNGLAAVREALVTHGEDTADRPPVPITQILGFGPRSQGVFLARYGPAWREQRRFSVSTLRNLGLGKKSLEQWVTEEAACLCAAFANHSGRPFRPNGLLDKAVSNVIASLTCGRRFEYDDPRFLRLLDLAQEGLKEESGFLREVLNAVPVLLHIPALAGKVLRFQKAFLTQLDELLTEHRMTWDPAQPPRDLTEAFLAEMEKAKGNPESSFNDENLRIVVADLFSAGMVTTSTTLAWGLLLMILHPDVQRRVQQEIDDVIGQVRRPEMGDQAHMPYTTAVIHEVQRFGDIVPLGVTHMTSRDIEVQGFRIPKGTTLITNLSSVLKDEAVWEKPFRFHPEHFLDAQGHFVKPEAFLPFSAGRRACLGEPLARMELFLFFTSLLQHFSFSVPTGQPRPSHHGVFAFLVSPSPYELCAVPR

[17] = target: Cytochrome P450 3A4 (Homo sapiens, UniProt P08684); test: Inhibition of CYP3A4; type: ADME
Cytochrome P450 3A4, sequence (P08684 whole entry): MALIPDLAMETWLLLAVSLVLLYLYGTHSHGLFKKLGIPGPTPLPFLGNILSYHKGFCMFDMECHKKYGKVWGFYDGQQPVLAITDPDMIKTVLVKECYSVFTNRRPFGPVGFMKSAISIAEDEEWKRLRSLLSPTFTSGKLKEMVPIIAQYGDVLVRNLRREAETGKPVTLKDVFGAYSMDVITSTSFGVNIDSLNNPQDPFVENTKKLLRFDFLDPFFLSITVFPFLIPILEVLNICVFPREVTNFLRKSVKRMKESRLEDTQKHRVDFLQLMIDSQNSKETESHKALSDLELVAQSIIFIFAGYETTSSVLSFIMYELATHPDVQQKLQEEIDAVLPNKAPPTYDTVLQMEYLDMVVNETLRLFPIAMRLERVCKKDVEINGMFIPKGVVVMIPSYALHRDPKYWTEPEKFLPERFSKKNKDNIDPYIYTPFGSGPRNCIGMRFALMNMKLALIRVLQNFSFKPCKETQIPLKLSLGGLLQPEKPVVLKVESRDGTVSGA

[18] = target: T3, Thromboxane A2 receptor (Homo sapiens) (UniProt P21731); test: Antagonist activity at prostanoid TP receptor assessed as inhibition of arachidonic acid-induced platelet aggregation at >/= 1 uM; type: functional
T3 sequence (whole entry): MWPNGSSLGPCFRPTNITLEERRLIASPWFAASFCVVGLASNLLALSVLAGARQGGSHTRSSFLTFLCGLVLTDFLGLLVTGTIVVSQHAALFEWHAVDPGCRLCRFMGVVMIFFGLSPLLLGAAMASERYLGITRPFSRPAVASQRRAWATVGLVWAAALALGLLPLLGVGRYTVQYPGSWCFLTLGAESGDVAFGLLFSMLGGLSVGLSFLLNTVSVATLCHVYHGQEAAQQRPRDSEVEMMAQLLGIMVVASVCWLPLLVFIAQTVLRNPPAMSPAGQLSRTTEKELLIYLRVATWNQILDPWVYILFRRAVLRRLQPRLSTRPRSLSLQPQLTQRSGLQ

[19] = target: T4, Prostaglandin D2 receptor (Homo sapiens) (UniProt Q13258); test: Antagonist activity at prostanoid DP1 receptor; type: functional
T4 sequence (whole entry): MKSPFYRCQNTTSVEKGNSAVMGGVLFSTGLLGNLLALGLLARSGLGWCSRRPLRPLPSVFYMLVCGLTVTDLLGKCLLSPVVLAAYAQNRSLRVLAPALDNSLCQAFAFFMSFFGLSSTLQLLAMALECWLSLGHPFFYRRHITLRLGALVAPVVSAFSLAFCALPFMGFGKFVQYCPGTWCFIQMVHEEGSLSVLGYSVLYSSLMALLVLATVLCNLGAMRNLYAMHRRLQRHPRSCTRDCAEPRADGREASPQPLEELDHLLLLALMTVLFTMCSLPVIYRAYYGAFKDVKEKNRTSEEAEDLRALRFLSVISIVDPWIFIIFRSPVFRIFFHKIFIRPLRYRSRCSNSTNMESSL

[20] = target: Prostaglandin G/H synthase 1 (Homo sapiens) (UniProt P23219); test: Inhibition of COX1 assessed as inhibition of arachidonic acid-induced platelet aggregation at >/= 1 uM
Prostaglandin G/H synthase 1 (Homo sapiens), sequence (P23219 whole entry): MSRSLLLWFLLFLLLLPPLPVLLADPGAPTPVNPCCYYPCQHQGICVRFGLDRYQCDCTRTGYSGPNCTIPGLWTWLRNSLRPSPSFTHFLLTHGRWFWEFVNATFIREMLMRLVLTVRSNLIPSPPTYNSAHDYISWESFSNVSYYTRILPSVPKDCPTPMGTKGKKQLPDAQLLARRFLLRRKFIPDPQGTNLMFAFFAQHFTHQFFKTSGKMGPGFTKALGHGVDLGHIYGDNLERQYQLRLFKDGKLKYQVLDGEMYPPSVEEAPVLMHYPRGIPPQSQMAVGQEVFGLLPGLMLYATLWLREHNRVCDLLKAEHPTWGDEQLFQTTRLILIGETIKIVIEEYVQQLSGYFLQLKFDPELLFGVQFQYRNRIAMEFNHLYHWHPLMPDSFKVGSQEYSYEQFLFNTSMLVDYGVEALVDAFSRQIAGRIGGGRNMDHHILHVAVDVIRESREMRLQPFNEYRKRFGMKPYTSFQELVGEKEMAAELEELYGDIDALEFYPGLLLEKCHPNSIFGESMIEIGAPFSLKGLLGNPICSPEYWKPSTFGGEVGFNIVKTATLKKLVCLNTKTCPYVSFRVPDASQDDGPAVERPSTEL

[21] = target: T1, Prostaglandin D2 receptor 2; test: Antagonist activity against human CRTh2 receptor in human eosinophils assessed as inhibition of DK-PGD2-induced CD11b expression; type: functional

Structure (SMILES)	IC50 [1]	IC50 [2]	hepatocyte CLint [3]	logD [4]	IC50 [10]	also measured
CC(=O)Nc1cccc2c1c(S(=O)(=O)c1ccc(Cl)cc1)c(C)n2CC(=O)O	7.1 nM	4470 nM	< 1 µL/min/1e6 cells	0.4	708 nM	clearance [5]: 4 mL/min/kg; Vd [6]: 0.2 L/kg; half-life [7]: 0.9 h; bioavailability [8]: < 10%; Ratio IC50 [9]: 100
Cc1c(Sc2ccc(Cl)cc2)c2c(C#N)c(Cl)ccc2n1CC(=O)O	6.1 nM	4730 nM	6 µL/min/1e6 cells	1.6	2240 nM	
Cc1ccc2c(c1)c(Sc1ccccc1)c(C)n2CC(=O)O	20 nM					IC50 [11]: 25 nM; IC50 [12]: 157 nM
Cc1c(S(=O)(=O)c2ccc(Cl)cc2)c2c(NS(C)(=O)=O)cccc2n1CC(=O)O	7.9 nM	> 5840 nM		-0.8	63 nM	
COc1cccc(S(=O)(=O)c2c(C)n(CC(=O)O)c3ccc(C)cc23)c1	71 nM	724 nM	14 µL/min/1e6 cells	-0.4	115 nM	Ratio IC50 [9]: < 20
Cc1ccc2c(c1)c(Sc1ccc(S(C)(=O)=O)cc1)c(C)n2CC(=O)O	1.4 nM	> 10000 nM	7 µL/min/1e6 cells	-0.1		IC50 [13]: 5200 nM
Cc1c(Sc2ccc(Cl)cc2)c2c(Cl)cccc2n1CC(=O)O	25 nM	5010 nM		2.2	1780 nM	
CCS(=O)(=O)c1ccc(Oc2c(C)n(CC(=O)O)c3ccc(C(F)(F)F)cc23)cc1	3.5 nM	> 10000 nM		0.3	3980 nM	
Cc1c(Sc2ccc(Cl)cc2)c2c(NS(C)(=O)=O)cccc2n1CC(=O)O	1.8 nM	> 5310 nM	6 µL/min/1e6 cells	0.2		IC50 [13]: 10000 nM; clearance [5]: 11 mL/min/kg; Vd [6]: 1.1 L/kg; half-life [7]: 1.7 h; bioavailability [14]: 42%
Cc1c(Sc2ccc(Cl)cc2)c2cc(F)ccc2n1CC(=O)O	1.6 nM	> 7940 nM	19 µL/min/1e6 cells	1.8	3160 nM	
Cc1c(Oc2ccc(Cl)cc2)c2c(NS(C)(=O)=O)cccc2n1CC(=O)O	3.5 nM		8 µL/min/1e6 cells	-1		clearance [5]: 20 mL/min/kg; Vd [6]: 1.7 L/kg; half-life [7]: 1.4 h; bioavailability [8]: > 46%
Cc1c(F)ccc2c1c(Sc1ccc(Cl)cc1)c(C)n2CC(=O)O	1.3 nM	3550 nM		2.2	2240 nM	
CC(=O)Nc1cccc2c1c(Sc1ccc(Cl)cc1)c(C)n2CC(=O)O [AZD1981]	4.3 nM	2510 nM	1 µL/min/1e6 cells	-0.2		IC50 [13]: > 10000 nM; IC50 [15]: > 10000 nM; IC50 [16]: > 10000 nM; IC50 [17]: > 10000 nM; inhibition [18]: inactive; clearance [5]: 4 mL/min/kg; Vd [6]: 0.5 L/kg; half-life [7]: 1.9 h; bioavailability [14]: 63%; Activity [19]: inactive; inhibition [20]: inactive; IC50 [21]: 10 nM
COc1ccc(Sc2c(C)n(CC(=O)O)c3ccc(C)cc23)cc1	7.1 nM	251 nM	24 µL/min/1e6 cells	1	282 nM	
Cc1c(Sc2ccc(Cl)cc2)c2cc(-c3ccccc3)ccc2n1CC(=O)O	3.5 nM	4470 nM		3.7	1780 nM	
Cc1ccc2c(c1)c(Sc1ccc(Cl)cc1)c(C)n2CC(=O)O	15 nM		18 µL/min/1e6 cells			IC50 [11]: 87 nM; IC50 [13]: 800 nM
Cc1c(Sc2ccc(Cl)cc2)c2cc(Cl)ccc2n1CC(=O)O	13 nM					IC50 [11]: 35 nM
